The species entered for assay [1] is Cavia porcellus. Put plainly: Evaluated for its ability to inhibit the electrically evoked contraction of the guinea pig ileum(GPI). The class given is functional. Put shortly:
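Strips of guinea pig ileum longitudinal muscle–myenteric plexus were electrically stimulated and inhibition of contraction was recorded. IC50 and its standard error came from fitting mean data to the Hill equation by nonlinear least squares. Selected analogues were retested with 1000 nM CTAP as mu antagonist to look for a shift.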

Assay [2] deals with Kappa-type opioid receptor (Cavia porcellus, UniProt P41144). Put plainly: Inhibition of binding [3H][…] at Opioid receptor kappa 1 of guinea pig brain membrane (GPB) homogenates. Put shortly:
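Whole-brain membranes from adult male guinea pigs (200–400 g) were used. Mean ± SEM of three or more independent measurements.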

Assay [3] deals with Mu-type opioid receptor (Cavia porcellus, UniProt P97266). Put plainly: Inhibition of binding [3H]DAMGO at Opioid receptor mu 1 of guinea pig brain membrane (GPB) homogenates. Put shortly: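 Membranes from whole brains of adult male guinea pigs (200–400 g). Displacement of [3H]DAMGO at 1.0 nM for mu sites, with 180 min incubation. Values come from at least three independent measurements and are given as mean ± SEM.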
Mu-type opioid receptor, sequence (P97266 whole entry): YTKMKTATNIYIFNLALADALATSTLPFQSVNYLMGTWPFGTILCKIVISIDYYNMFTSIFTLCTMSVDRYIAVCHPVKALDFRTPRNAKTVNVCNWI

Assay [4] can be described thus: Ratio between IC50 of GPI and GPB. Type of assay: functional.
In assay [5] the test system is Opioid receptors mu & kappa (Cavia porcellus). Description: Selectivity ratio between mu and kappa opioid receptor from guinea pig brain homogenate.
The subject of assay [6] is Opioid receptors delta & kappa (Cavia porcellus). Description: Selectivity ratio between delta and kappa opioid receptor from guinea pig brain homogenate.
The species entered for assay [7] is Cavia porcellus. Description: Ability to inhibit the electrically evoked contraction of the guinea pig ileum(GPI)at concentration of 30 uM. The class given is functional.
Assay [8] is filed under the species Cavia porcellus. Description: Compound was evaluated for its ability to inhibit the electrically evoked contraction of the guinea pig ileum(GPI).at concentration of 60 uM. The class given is functional.
The species entered for assay [9] is Cavia porcellus. Put plainly: Ability to inhibit the electrically evoked contraction of the guinea pig ileum(GPI).at concentration of 60 uM. The class given is functional.
Assay [10] is filed under the species Cavia porcellus. Put plainly: Ability to inhibit the electrically evoked contraction of the guinea pig ileum(GPI).at concentration of 30 uM. Type of assay: functional.
For assay [11], the target named is Delta-type opioid receptor (Mus musculus) (UniProt P32300). Description: Agonistic activity towards Opioid receptor delta 1 was determined by evaluating the inhibitory activity towards electrically stimulated mouse vas deferens. The settings on record: concentration not given here.
Delta-type opioid receptor (Mus musculus), sequence (P32300 whole entry, looked up): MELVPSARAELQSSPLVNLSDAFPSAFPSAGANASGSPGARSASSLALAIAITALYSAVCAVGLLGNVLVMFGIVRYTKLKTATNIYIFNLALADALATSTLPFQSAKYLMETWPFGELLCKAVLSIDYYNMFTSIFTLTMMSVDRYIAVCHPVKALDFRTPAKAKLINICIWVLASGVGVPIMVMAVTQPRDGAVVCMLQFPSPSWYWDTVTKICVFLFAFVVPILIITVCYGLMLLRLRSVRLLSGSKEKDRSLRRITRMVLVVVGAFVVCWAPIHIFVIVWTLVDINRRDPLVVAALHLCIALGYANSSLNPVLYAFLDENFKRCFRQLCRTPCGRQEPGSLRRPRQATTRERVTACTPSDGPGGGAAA

Kappa-type opioid receptor, sequence (P41144 whole entry): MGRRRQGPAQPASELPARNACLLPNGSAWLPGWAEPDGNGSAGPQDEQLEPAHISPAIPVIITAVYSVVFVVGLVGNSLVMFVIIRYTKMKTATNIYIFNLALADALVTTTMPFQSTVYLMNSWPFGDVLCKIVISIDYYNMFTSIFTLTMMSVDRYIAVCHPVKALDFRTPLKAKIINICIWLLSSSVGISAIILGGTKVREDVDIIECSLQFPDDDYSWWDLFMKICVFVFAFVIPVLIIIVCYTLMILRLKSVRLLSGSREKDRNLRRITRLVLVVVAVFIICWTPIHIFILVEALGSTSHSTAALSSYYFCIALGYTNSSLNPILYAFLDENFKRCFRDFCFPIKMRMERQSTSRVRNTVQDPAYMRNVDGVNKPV

As usually defined, the IC50 is the concentration needed to halve the response being measured. Low readings indicate inhibition by little substance, high ones a need for much substance. `CC[C@H](C)[C@H](NC(=O)[C@H](CCCN=C(N)N)NC(=O)[C@H](CCCN=C(N)N)NC(=O)[C@H](CC(C)C)NC(=O)[C@H](Cc1ccccc1)NC(=O)[C@@H](NC(=O)CNC(=O)[C@@H](N)Cc1ccc(O)cc1)[C@@H](C)c1ccccc1)C(=O)N[C@@H](CCCN=C(N)N)C(=O)N1CCC[C@H]1C(=O)N[C@@H](CCCCN)C(N)=O`: the IC50 turned out to be 2190 nM in assay [1], 121 nM in assay [2] and 1350 nM in [3]. Moreover, the Ratio is 18 in [4], 11 in assay [5] and 13 in assay [6].
As to `CC[C@H](C)[C@H](NC(=O)[C@H](CCCN=C(N)N)NC(=O)[C@H](CCCN=C(N)N)NC(=O)[C@H](CC(C)C)NC(=O)[C@H](Cc1ccccc1)NC(=O)[C@@H](CCCN=C(N)N)NC(=O)CNC(=O)[C@@H](N)Cc1ccc(O)cc1)C(=O)N[C@@H](CCCN=C(N)N)C(=O)N1CCC[C@H]1C(=O)N[C@@H](CCCCN)C(N)=O`, the Ratio is above 260 in assay [4], 22 in assay [5] and above 260 in assay [6].
For the compound `CC[C@H](C)[C@H](NC(=O)[C@H](CCCN=C(N)N)NC(=O)[C@H](CCCN=C(N)N)NC(=O)[C@H](CC(C)C)NC(=O)[C@H](Cc1ccccc1)NC(=O)[C@H](NC(=O)CNC(=O)[C@@H](N)Cc1ccc(O)cc1)[C@@H](C)c1ccccc1)C(=O)N[C@@H](CCCN=C(N)N)C(=O)N1CCC[C@H]1C(=O)N[C@@H](CCCCN)C(N)=O`, the IC50 turned out to be 2800 nM in assay [1], 6 nM in assay [2] and 112 nM in assay [3]. Moreover, the figures for the Ratio in assay [4], in assay [5] and in assay [6] were 467, 20 and 112, respectively.
On to `CC[C@H](C)[C@H](NC(=O)[C@H](CCCN=C(N)N)NC(=O)[C@H](CCCN=C(N)N)NC(=O)[C@H](CC(C)C)NC(=O)[C@H](Cc1ccccc1)NC(=O)[C@@H](CCCCN)NC(=O)CNC(=O)[C@@H](N)Cc1ccc(O)cc1)C(=O)N[C@@H](CCCN=C(N)N)C(=O)N1CCC[C@H]1C(=O)N[C@@H](CCCCN)C(N)=O`, for which, in assay [1], the IC50 is 21000 nM. The Ratio turned out to be 55 in assay [4], 5 in assay [5] and 42 in assay [6].
Turning to `CC[C@H](C)[C@H](NC(=O)[C@H](CCCNC(=N)N)NC(=O)[C@H](CCCNC(=N)N)NC(=O)[C@H](CC(C)C)NC(=O)[C@H](Cc1ccccc1)NC(=O)[C@@H](CCCCN)NC(=O)CNC(=O)[C@@H](N)Cc1ccc(O)cc1)C(=O)N[C@@H](CCCNC(=N)N)C(=O)N1CCC[C@H]1C(=O)N[C@@H](CCCCN)C(N)=O`, the IC50 in assay [2] was found to be 380 nM; in [3] it was 1900 nM.
Turning to `CC[C@H](C)[C@H](NC(=O)[C@H](CCCN=C(N)N)NC(=O)[C@H](CCCN=C(N)N)NC(=O)[C@H](CC(C)C)NC(=O)[C@H](Cc1ccccc1)NC(=O)CNC(=O)CNC(=O)[C@@H](N)Cc1ccc(O)cc1)C(=O)N[C@@H](CCCN=C(N)N)C(=O)N1CCC[C@H]1C(=O)N[C@@H](CCCCN)C(N)=O`, in assay [1], the IC50 turned out to be 1 nM.
As a reminder, the inhibition is the change of the read-out against control, counted positive when it falls. Low readings indicate a response near the control, high ones a response far below the control. In [7], `CC[C@H](C)[C@H](NC(=O)[C@H](CCCN=C(N)N)NC(=O)[C@H](CCCN=C(N)N)NC(=O)[C@H](CC(C)C)NC(=O)[C@H](Cc1ccccc1)NC(=O)[C@H](CCC(=O)O)NC(=O)CNC(=O)[C@@H](N)Cc1ccc(O)cc1)C(=O)N[C@@H](CCCN=C(N)N)C(=O)N1CCC[C@H]1C(=O)N[C@@H](CCCCN)C(N)=O` had an inhibition at 30 µM of 48%. Besides, the IC50 amounted to 150 nM in assay [2] and 6600 nM in [3]. The Ratio in assay [4] was above 200; in assay [5], 44; in assay [6] it was 20.
As a reminder, the Inhibition is how much of the control response was suppressed. With `CC[C@@H](C)[C@@H](NC(=O)CNC(=O)[C@@H](N)Cc1ccc(O)cc1)C(=O)N[C@@H](Cc1ccccc1)C(=O)N[C@@H](CC(C)C)C(=O)N[C@@H](CCCN=C(N)N)C(=O)N[C@@H](CCCN=C(N)N)C(=O)N[C@H](C(=O)N[C@@H](CCCN=C(N)N)C(=O)N1CCC[C@H]1C(=O)N[C@@H](CCCCN)C(N)=O)[C@@H](C)CC`, in [8], the Inhibition amounted to 5.7%. In addition, the IC50 in assay [2] amounted to 55 nM; in assay [3], 1030 nM. The Ratio in [4] was above 1100; in assay [5] it was 19; in [6], 260.
With `CC[C@H](C)[C@H](NC(=O)[C@H](CCCN=C(N)N)NC(=O)[C@H](CCCN=C(N)N)NC(=O)[C@H](CC(C)C)NC(=O)[C@H](Cc1ccccc1)NC(=O)[C@H](Cc1ccccc1)NC(=O)CNC(=O)[C@@H](N)Cc1ccc(O)cc1)C(=O)N[C@@H](CCCN=C(N)N)C(=O)N1CCC[C@H]1C(=O)N[C@@H](CCCCN)C(N)=O`, the results for the IC50 in assay [1], in [2] and in assay [3] were 1.1 nM, 0.89 nM and 27.1 nM, respectively. The Ratio in assay [4] stood at 1.2; in [5], 30; in [6], 315.
In the case of `CC[C@H](C)[C@H](NC(=O)[C@H](CCCN=C(N)N)NC(=O)[C@H](CCCN=C(N)N)NC(=O)[C@H](CC(C)C)NC(=O)[C@H](Cc1ccccc1)NC(=O)[C@@H](Cc1ccccc1)NC(=O)CNC(=O)[C@@H](N)Cc1ccc(O)cc1)C(=O)N[C@@H](CCCN=C(N)N)C(=O)N1CCC[C@H]1C(=O)N[C@@H](CCCCN)C(N)=O`, the IC50 came out at 370 nM in assay [1], 5.9 nM in [2] and 86 nM in assay [3]. Moreover, the Ratio in assay [4] came to 62; in [5], 15; in assay [6], 125.
Turning to `CC[C@H](C)[C@H](NC(=O)CNC(=O)[C@@H](N)Cc1ccc(O)cc1)C(=O)N[C@@H](Cc1ccccc1)C(=O)N[C@@H](CC(C)C)C(=O)N[C@@H](CCCN=C(N)N)C(=O)N[C@@H](CCCN=C(N)N)C(=O)N[C@H](C(=O)N[C@@H](CCCN=C(N)N)C(=O)N1CCC[C@H]1C(=O)N[C@@H](CCCCN)C(N)=O)[C@@H](C)CC`, the IC50 was found to be 460 nM in [1], 40 nM in [2] and 860 nM in [3]. For the same compound, the Ratio in assay [4] is 12; in assay [5], 22.
Take `CC[C@H](C)[C@H](NC(=O)[C@H](CCCNC(=N)N)NC(=O)[C@H](CCCNC(=N)N)NC(=O)[C@H](CC(C)C)NC(=O)[C@H](Cc1ccccc1)NC(=O)[C@@H](CCC(=O)O)NC(=O)CNC(=O)[C@@H](N)Cc1ccc(O)cc1)C(=O)N[C@@H](CCCNC(=N)N)C(=O)N1CCC[C@H]1C(=O)N[C@@H](CCCCN)C(N)=O`: the IC50 in [2] is 1100 nM; in [3] it was 2500 nM.
In assay [9], `CC[C@H](C)[C@H](NC(=O)[C@H](CCCN=C(N)N)NC(=O)[C@H](CCCN=C(N)N)NC(=O)[C@H](CC(C)C)NC(=O)[C@H](Cc1ccccc1)NC(=O)[C@@H](Cc1ccc(O)cc1)NC(=O)CNC(=O)[C@@H](N)Cc1ccc(O)cc1)C(=O)N[C@@H](CCCN=C(N)N)C(=O)N1CCC[C@H]1C(=O)N[C@@H](CCCCN)C(N)=O` returned an inhibition at 60 µM of 41.7%. The IC50 came out at 23.1 nM in assay [2] and 650 nM in assay [3]. Moreover, in assay [4], the Ratio was above 2600.
Consider `CC[C@H](C)[C@H](NC(=O)[C@H](CCCN=C(N)N)NC(=O)[C@H](CCCN=C(N)N)NC(=O)[C@H](CC(C)C)NC(=O)[C@H](Cc1ccccc1)NC(=O)[C@@H](NC(=O)CNC(=O)[C@@H](N)Cc1ccc(O)cc1)[C@@H](C)c1c(C)cccc1C)C(=O)N[C@@H](CCCN=C(N)N)C(=O)N1CCC[C@H]1C(=O)N[C@@H](CCCCN)C(N)=O`, for which the IC50 in [1] is 40800 nM; in [2], 113 nM; in assay [3] it was 2800 nM. Moreover, the Ratio in assay [4] is 360.
On the same counts, the results for `CC[C@H](C)[C@H](NC(=O)[C@H](CCCN=C(N)N)NC(=O)[C@H](CCCN=C(N)N)NC(=O)[C@H](CC(C)C)NC(=O)[C@H](Cc1ccccc1)NC(=O)[C@H](Cc1ccc(O)cc1)NC(=O)CNC(=O)[C@@H](N)Cc1ccc(O)cc1)C(=O)N[C@@H](CCCN=C(N)N)C(=O)N1CCC[C@H]1C(=O)N[C@@H](CCCCN)C(N)=O` are 220 nM, 8.9 nM, 290 nM and 25.
The compound `CC[C@H](C)[C@H](NC(=O)[C@H](CCCN=C(N)N)NC(=O)[C@H](CCCN=C(N)N)NC(=O)[C@H](CC(C)C)NC(=O)[C@H](Cc1ccccc1)NC(=O)[C@@H](CCC(=O)O)NC(=O)CNC(=O)[C@@H](N)Cc1ccc(O)cc1)C(=O)N[C@@H](CCCN=C(N)N)C(=O)N1CCC[C@H]1C(=O)N[C@@H](CCCCN)C(N)=O` displayed an IC50 in assay [1] of 5700 nM. For the same compound, the Ratio was 5 in assay [4], 2.3 in [5] and 12 in assay [6].
In assay [10], `CC[C@H](C)[C@H](NC(=O)[C@H](CCCN=C(N)N)NC(=O)[C@H](CCCN=C(N)N)NC(=O)[C@H](CC(C)C)NC(=O)[C@H](Cc1ccccc1)NC(=O)[C@H](CCCCN)NC(=O)CNC(=O)[C@@H](N)Cc1ccc(O)cc1)C(=O)N[C@@H](CCCN=C(N)N)C(=O)N1CCC[C@H]1C(=O)N[C@@H](CCCCN)C(N)=O` registered an inhibition at 30 µM of 15.6%. The IC50 was 240 nM in assay [2] and 7400 nM in assay [3]. In addition, the values for the Ratio in assay [4], in [5] and in assay [6] were above 120, 31 and above 330, respectively. Besides, the inhibition in assay [11] worked out at 30%.

(Values after ChEMBL document CHEMBL1129348, “Effects of modifications of residues in position 3 of dynorphin A(1-11)-NH2 on kappa receptor selectivity and potency” (J Med Chem, 1996).)
